In article PMC3086726 (Nuclear medicine and biology, 2010):
Like-named read-outs stand apart in the source and are kept apart here.

Assays:
[1] = type: in vitro ADME; conditions: mouse, serum, pH 7.4
[2] = In vitro stability of 99mTc-cyclized analogues in PBS; type: physicochemical; conditions: pH 7.4, 37 °C
Method in brief: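 Test peptides were labelled with 99mTc by exchange from 99mTc-glucoheptonate (pH 7.9–8.1, 60 °C, 30 min), purified by radio-RP-HPLC, mixed with gentisic acid and evaporated. They were diluted in PBS or 1 mM cysteine, adjusted to pH 7.4 and incubated at 37 °C. Aliquots at 1, 2, 4 and 24 h were analysed by RP-HPLC for % intact. Replicate measurements used radio-TLC on C18 (10% ammonium acetate; 1:1 TFA-water/acetonitrile).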

[3] = Stability of 99mTc-cyclized analogues to cysteine challenge; type: physicochemical; conditions: pH 7.4, 37 °C
[4] = set-up: species or system CF-1 mice; conditions: mouse
[5] = mouse, cited from earlier work

With “^99mTc-Ac-Cys^1,Tyr^3-octreotate [99mTc-2]” the “percent intact 99mTc-analogue post purification” value ([1]; 1 h) was 96.7 ± 0.8%, the “percent intact 99mTc-analogue post purification” value ([1]; 2 h) was 97.1 ± 0.7% and the “percent intact 99mTc-analogue post purification” value ([1]; 4 h) was 97.0 ± 0.2%. The “percent intact 99mTc-analogue post purification” value ([1]; 24 h) was 94.7 ± 2.4%, the “percent intact 99mTc-analogue post purification” value ([2]; 1 h) was 98.3 ± 0.5% and the “percent intact 99mTc-analogue post purification” value ([2]; 2 h) was 98.0 ± 0.2%. The “percent intact 99mTc-analogue post purification” value ([2]; 4 h) was 97.8 ± 0.9%, the “percent intact 99mTc-analogue post purification” value ([2]; 24 h) was 94.1 ± 1.4% and the “percent intact 99mTc-analogue post purification” value ([3]; 10 mM Cys, 1 h) was 99.4 ± 0.3%. The “percent intact 99mTc-analogue post purification” value ([3]; 10 mM Cys, 2 h) was 99.1 ± 0.5%, the “percent intact 99mTc-analogue post purification” value ([3]; 10 mM Cys, 4 h) was 99.3 ± 0.1% and the “percent intact 99mTc-analogue post purification” value ([3]; 10 mM Cys, 24 h) was 93.3 ± 0.7%. The “In vivo biodistribution, Adrenals” value ([4]; 150 ug, 1 h) was 0.63 ± 0.19 %ID/g, the “In vivo biodistribution, Blood” value ([4]; 150 ug, 1 h) was 1.38 ± 0.15 %ID/g and the “In vivo biodistribution, Kidney” value ([4]; 150 ug, 1 h) was 2.97 ± 0.19 %ID/g. The “In vivo biodistribution, Lg. Int” value ([4]; 150 ug, 1 h) was 0.56 ± 0.04 %ID/g, the “In vivo biodistribution, Liver” value ([4]; 150 ug, 1 h) was 1.78 ± 0.59 %ID/g and the “In vivo biodistribution, Muscle” value ([4]; 150 ug, 1 h) was 0.43 ± 0.05 %ID/g. For the same substance, the “In vivo biodistribution, Pancreas” value ([4]; 150 ug, 1 h) was 0.54 ± 0.10 %ID/g, the “In vivo biodistribution, Sm. lnt” value ([4]; 150 ug, 1 h) was 24.29 ± 3.21 %ID/g and the “In vivo biodistribution, Spleen” value ([4]; 150 ug, 1 h) was 0.47 ± 0.07 %ID/g. For the same substance, the “In vivo biodistribution, Stomach” value ([4]; 150 ug, 1 h) was 5.69 ± 0.45 %ID/g, the “In vivo biodistribution, Adrenals” value ([4]; 1 h) was 0.36 ± 0.04 %ID/g and the “In vivo biodistribution, Blood” value ([4]; 1 h) was 0.95 ± 0.12 %ID/g. For the same substance, the “In vivo biodistribution, Kidney” value ([4]; 1 h) was 2.61 ± 0.64 %ID/g, the “In vivo biodistribution, Lg. Int” value ([4]; 1 h) was 0.53 ± 0.08 %ID/g and the “In vivo biodistribution, Liver” value ([4]; 1 h) was 1.60 ± 0.17 %ID/g. For the same substance, the “In vivo biodistribution, Muscle” value ([4]; 1 h) was 0.26 ± 0.02 %ID/g, the “In vivo biodistribution, Pancreas” value ([4]; 1 h) was 0.46 ± 0.15 %ID/g and the “In vivo biodistribution, Sm. lnt” value ([4]; 1 h) was 20.28 ± 3.58 %ID/g. The “In vivo biodistribution, Spleen” value ([4]; 1 h) was 0.38 ± 0.09 %ID/g, the “In vivo biodistribution, Stomach” value ([4]; 1 h) was 2.95 ± 1.42 %ID/g and the “In vivo biodistribution, Adrenals” value ([4]; 4 h) was 0.22 ± 0.07 %ID/g. The “In vivo biodistribution, Blood” value ([4]; 4 h) was 0.34 ± 0.04 %ID/g, the “In vivo biodistribution, Kidney” value ([4]; 4 h) was 1.43 ± 0.34 %ID/g and the “In vivo biodistribution, Lg. Int” value ([4]; 4 h) was 28.18 ± 4.57 %ID/g. The “In vivo biodistribution, Liver” value ([4]; 4 h) was 0.47 ± 0.15 %ID/g, the “In vivo biodistribution, Muscle” value ([4]; 4 h) was 0.08 ± 0.04 %ID/g and the “In vivo biodistribution, Pancreas” value ([4]; 4 h) was 0.15 ± 0.03 %ID/g. For the same substance, the “In vivo biodistribution, Sm. lnt” value ([4]; 4 h) was 1.94 ± 0.50 %ID/g, the “In vivo biodistribution, Spleen” value ([4]; 4 h) was 0.12 ± 0.01 %ID/g and the “In vivo biodistribution, Stomach” value ([4]; 4 h) was 3.88 ± 0.54 %ID/g. The “In vivo biodistribution, Adrenals” value ([4]; 24 h) was 0.03 ± 0.01 %ID/g, the “In vivo biodistribution, Blood” value ([4]; 24 h) was 0.06 ± 0.01 %ID/g and the “In vivo biodistribution, Kidney” value ([4]; 24 h) was 0.48 ± 0.10 %ID/g. For the same substance, the “In vivo biodistribution, Lg. Int” value ([4]; 24 h) was 1.18 ±0.66 %ID/g, the “In vivo biodistribution, Liver” value ([4]; 24 h) was 0.11 ± 0.01 %ID/g and the “In vivo biodistribution, Muscle” value ([4]; 24 h) was 0.01 ± 0.01 %ID/g. The “In vivo biodistribution, Pancreas” value ([4]; 24 h) was 0.02 ± 0.01 %ID/g, the “In vivo biodistribution, Sm. lnt” value ([4]; 24 h) was 0.22 ± 0.04 %ID/g and the “In vivo biodistribution, Spleen” value ([4]; 24 h) was 0.04 ± 0.01 %ID/g. The “In vivo biodistribution, Stomach” value ([4]; 24 h) was 0.61 ± 0.15 %ID/g.

In the case of ^99mTc-Tyr^3-octreotate [99mTc-TATE], the “percent intact 99mTc-analogue post purification” value ([1]; 1 h) was 97.4 ± 1.9%, the “percent intact 99mTc-analogue post purification” value ([1]; 2 h) was 97.1 ± 1.5% and the “percent intact 99mTc-analogue post purification” value ([1]; 4 h) was 95.2 ± 1.7%. The “percent intact 99mTc-analogue post purification” value ([1]; 24 h) was 57.6 ± 7.5%, the “percent intact 99mTc-analogue post purification” value ([2]; 1 h) was 86.2 ± 5.4% and the “percent intact 99mTc-analogue post purification” value ([2]; 2 h) was 73.7 ± 4.3%. For the same substance, the “percent intact 99mTc-analogue post purification” value ([2]; 4 h) was 60.4 ± 1.8%, the “percent intact 99mTc-analogue post purification” value ([2]; 24 h) was 37.9 ± 7.7% and the “percent intact 99mTc-analogue post purification” value ([3]; 1 mM Cys, 1 h) was 95.8 ± 2.4%. For the same substance, the “percent intact 99mTc-analogue post purification” value ([3]; 1 mM Cys, 2 h) was 85.3 ± 4.0%, the “percent intact 99mTc-analogue post purification” value ([3]; 1 mM Cys, 4 h) was 77.8 ± 3.3% and the “percent intact 99mTc-analogue post purification” value ([3]; 1 mM Cys, 24 h) was 45.0 ± 5.8%. The “percent intact 99mTc-analogue post purification” value ([3]; 10 mM Cys, 1 h) was 63.9 ± 4.1%, the “percent intact 99mTc-analogue post purification” value ([3]; 10 mM Cys, 2 h) was 53.3 ± 3.5% and the “percent intact 99mTc-analogue post purification” value ([3]; 10 mM Cys, 4 h) was 42.5 ± 5.6%. The “percent intact 99mTc-analogue post purification” value ([3]; 10 mM Cys, 24 h) was 15.0 ± 8.3%, the “In vivo biodistribution, Adrenals” value ([5]; 4 h) was 0.14 ± 0.06 %ID/g and the “In vivo biodistribution, Blood” value ([5]; 4 h) was 0.44 ± 0.05 %ID/g. The “In vivo biodistribution, Kidney” value ([5]; 4 h) was 1.37 ± 0.29 %ID/g, the “In vivo biodistribution, Lg. Int” value ([5]; 4 h) was 60.20 ± 6.39 %ID/g and the “In vivo biodistribution, Liver” value ([5]; 4 h) was 0.66 ± 0.03 %ID/g. For the same substance, the “In vivo biodistribution, Muscle” value ([5]; 4 h) was 0.05 ± 0.01 %ID/g, the “In vivo biodistribution, Pancreas” value ([5]; 4 h) was 0.19 ± 0.06 %ID/g and the “In vivo biodistribution, Sm. lnt” value ([5]; 4 h) was 2.08 ± 1.08 %ID/g. For the same substance, the “In vivo biodistribution, Spleen” value ([5]; 4 h) was 0.20 ± 0.02 %ID/g, the “In vivo biodistribution, Stomach” value ([5]; 4 h) was 4.82 ± 0.95 %ID/g and the “In vivo biodistribution, Adrenals” value ([5]; 24 h) was 0.01 ± 0.01 %ID/g. For the same substance, the “In vivo biodistribution, Blood” value ([5]; 24 h) was 0.05 ± 0.01 %ID/g, the “In vivo biodistribution, Kidney” value ([5]; 24 h) was 0.60 ± 0.05 %ID/g and the “In vivo biodistribution, Lg. Int” value ([5]; 24 h) was 0.59 ± 0.24 %ID/g. For the same substance, the “In vivo biodistribution, Liver” value ([5]; 24 h) was 0.22 ± 0.03 %ID/g, the “In vivo biodistribution, Muscle” value ([5]; 24 h) was 0.01 ± 0.01 %ID/g and the “In vivo biodistribution, Pancreas” value ([5]; 24 h) was 0.03 ± 0.01 %ID/g. The “In vivo biodistribution, Sm. lnt” value ([5]; 24 h) was 0.19 ± 0.01 %ID/g, the “In vivo biodistribution, Spleen” value ([5]; 24 h) was 0.05 ± 0.01 %ID/g and the “In vivo biodistribution, Stomach” value ([5]; 24 h) was 0.69 ± 0.23 %ID/g.
